Measurements published in ChEMBL document CHEMBL4406881, “Design, synthesis and biological evaluation of benzoylacrylic acid shikonin ester derivatives as irreversible dual inhibitors of tubulin and EGFR” (Bioorg Med Chem, 2019).
Calls of active or inactive are those of the source. No cut-off for these calls is given here.

What was measured:
[1] = Cytotoxicity against human LO2 cells assessed as reduction in cell viability after 24 hrs by MTT assay; format: cell-based, L02
How it was run: (§1)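 MTT colorimetric assay. Cells in log phase in medium with 10% FBS were seeded at 10⁴ cells/well and left overnight at 37 °C, 5% CO₂ to reattach. Compounds were added at 0.1, 1, 10 and 100 μM in 10% FBS for 24 h. IC50 reported as mean ± SD of three independent experiments.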

[2] = test system: NCI-H460; assay: Antiproliferative activity against human H460 cells assessed as reduction in cell viability after 24 hrs by MTT assay; format: functional, cell-based; details: NCI-H460, 24 h; how it was run: as §1
[3] = test system: NCI-H1975; assay: Antiproliferative activity against human NCI-H1975 cells assessed as reduction in cell viability after 24 hrs by MTT assay; format: functional, cell-based; details: NCI-H1975, 24 h; how it was run: as §1
[4] = test system: A549; assay: Induction of apoptosis in human A549 cells assessed as necrotic cells after at 2 uM 24 hrs by Annexin-V/PI staining based flow cytometry analysis (reference value: 1.81%); format: functional
How it was run: (§2)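 A549 cells seeded overnight at 37 °C, 5% CO2, then exposed to 0, 2, 4, 8 or 12 µM for 24 h (dose series) or 8 µM for 0, 12, 24, 36 h (time series). Harvested, PBS-washed, stained with Annexin V-FITC and PI in binding buffer 15 min at room temperature in the dark, analysed by flow cytometry; three independent experiments.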

[5] = test system: A549; assay: Induction of apoptosis in human A549 cells assessed as early apoptotic cells at 8 uM after 24 hrs by Annexin-V/PI staining based flow cytometry analysis (reference value: 1.15%); format: functional
[6] = test system: A549; assay: Induction of apoptosis in human A549 cells assessed as late apoptotic cells at 8 uM after 12 hrs by Annexin-V/PI staining based flow cytometry analysis (reference value: 6.55%); format: functional; how it was run: as §2
[7] = test system: A549; assay: Induction of apoptosis in human A549 cells assessed as early apoptotic cells at 8 uM after 24 hrs by Annexin-V/PI staining based flow cytometry analysis (reference value: 2.02%); format: functional
[8] = test system: A549; assay: Induction of apoptosis in human A549 cells assessed as viable cells at 8 uM after 36 hrs by Annexin-V/PI staining based flow cytometry analysis (reference value: 88.4%); format: functional; details: A549, 36 h, read-out: Activity; how it was run: as §2
[9] = test system: A549; assay: Induction of apoptosis in human A549 cells assessed as low mitochondrial membrane potential at 8 uM after 12 hrs by JC-1 staining-based flow cytometric analysis (reference value: 6.3%); format: functional
[10] = test system: A549; assay: Induction of apoptosis in human A549 cells assessed as high mitochondrial membrane potential at 8 uM after 12 hrs by JC-1 staining-based flow cytometric analysis (reference value: 90.6%); format: functional
How it was run: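 JC-1 staining of A549 cells treated for 12 h. CCCP-treated wells, 20 min at 37 °C, served as positive control. Collected cells were incubated with JC-1 solution at 37 °C for 30 min, washed, and analysed by flow cytometry for the fraction with high ΔΨm and for PI-positive cells. Results are mean ± S.E.M. of three replicates.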

[11] = test system: A549; assay: Induction of apoptosis in human A549 cells at 8 uM by Annexin-V/PI staining based flow cytometry analysis; format: functional, cell-based; details: TDE = time-dependent effect; how it was run: as §2
[12] = test system: A549; assay: Induction early apoptosis in human A549 cells assessed as increase in ROS generation after by flow cytometric analysis; format: functional, cell-based
How it was run: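 Intracellular ROS measured in A549 cells seeded to about 75% confluence. After treatment, cells were stained with ROS detection solution at 37 °C for 20 min, washed three times in serum-free medium, and analysed by flow cytometry.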

[13] = test system: A549; assay: Cell cycle arrest in human A549 cells assessed as accumulation at S phase at 2 uM after 24 hrs by RNAse A/ PI staining based flow cytometric analysis (reference value: 17.23%); format: functional
How it was run: (§3)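 A549 cells at 5.0×10^4 per well were grown 12 h at 37 °C. Treatment was 0, 2, 4 or 8 µM for 24 h, or 8 µM for 0, 12, 24 or 36 h. Cells were fixed in 70% ethanol at −20 °C for at least 12 h, then stained in PBS with 0.1 mg/mL RNase A and 5 µg/mL PI. At least 10,000 events per sample were collected by flow cytometry to give G0/G1, S and G2/M percentages.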

[14] = test system: A549; assay: Cell cycle arrest in human A549 cells assessed as accumulation at G1 phase at 4 uM after 24 hrs by RNAse A/ PI staining based flow cytometric analysis (reference value: 73.30%); format: functional; how it was run: as §3
[15] = test system: A549; assay: Cell cycle arrest in human A549 cells assessed as accumulation at G1 phase at 8 uM after 24 hrs by RNAse A/ PI staining based flow cytometric analysis (reference value: 73.30%); format: functional; how it was run: as §3
[16] = test system: A549; assay: Cell cycle arrest in human A549 cells assessed as accumulation at S phase at 8 uM after 24 hrs by RNAse A/ PI staining based flow cytometric analysis (reference value: 17.23%); format: functional; how it was run: as §3
[17] = test system: A549; assay: Cell cycle arrest in human A549 cells assessed as accumulation at G1 phase at 8 uM after 24 hrs by RNAse A/ PI staining based flow cytometric analysis (reference value: 67.69%); format: functional; how it was run: as §3
[18] = test system: A549; assay: Cell cycle arrest in human A549 cells assessed as accumulation at S phase at 8 uM after 24 hrs by RNAse A/ PI staining based flow cytometric analysis (reference value: 19.66%); format: functional; how it was run: as §3
[19] = target: T1, Epidermal growth factor receptor (Homo sapiens, UniProt P00533); assay: Inhibition of EGFR signalling in human A549 cells assessed as reduction in AKT phosphorylation after 24 hrs by Western blot analysis; format: cell-based
T1 sequence (P00533 whole entry): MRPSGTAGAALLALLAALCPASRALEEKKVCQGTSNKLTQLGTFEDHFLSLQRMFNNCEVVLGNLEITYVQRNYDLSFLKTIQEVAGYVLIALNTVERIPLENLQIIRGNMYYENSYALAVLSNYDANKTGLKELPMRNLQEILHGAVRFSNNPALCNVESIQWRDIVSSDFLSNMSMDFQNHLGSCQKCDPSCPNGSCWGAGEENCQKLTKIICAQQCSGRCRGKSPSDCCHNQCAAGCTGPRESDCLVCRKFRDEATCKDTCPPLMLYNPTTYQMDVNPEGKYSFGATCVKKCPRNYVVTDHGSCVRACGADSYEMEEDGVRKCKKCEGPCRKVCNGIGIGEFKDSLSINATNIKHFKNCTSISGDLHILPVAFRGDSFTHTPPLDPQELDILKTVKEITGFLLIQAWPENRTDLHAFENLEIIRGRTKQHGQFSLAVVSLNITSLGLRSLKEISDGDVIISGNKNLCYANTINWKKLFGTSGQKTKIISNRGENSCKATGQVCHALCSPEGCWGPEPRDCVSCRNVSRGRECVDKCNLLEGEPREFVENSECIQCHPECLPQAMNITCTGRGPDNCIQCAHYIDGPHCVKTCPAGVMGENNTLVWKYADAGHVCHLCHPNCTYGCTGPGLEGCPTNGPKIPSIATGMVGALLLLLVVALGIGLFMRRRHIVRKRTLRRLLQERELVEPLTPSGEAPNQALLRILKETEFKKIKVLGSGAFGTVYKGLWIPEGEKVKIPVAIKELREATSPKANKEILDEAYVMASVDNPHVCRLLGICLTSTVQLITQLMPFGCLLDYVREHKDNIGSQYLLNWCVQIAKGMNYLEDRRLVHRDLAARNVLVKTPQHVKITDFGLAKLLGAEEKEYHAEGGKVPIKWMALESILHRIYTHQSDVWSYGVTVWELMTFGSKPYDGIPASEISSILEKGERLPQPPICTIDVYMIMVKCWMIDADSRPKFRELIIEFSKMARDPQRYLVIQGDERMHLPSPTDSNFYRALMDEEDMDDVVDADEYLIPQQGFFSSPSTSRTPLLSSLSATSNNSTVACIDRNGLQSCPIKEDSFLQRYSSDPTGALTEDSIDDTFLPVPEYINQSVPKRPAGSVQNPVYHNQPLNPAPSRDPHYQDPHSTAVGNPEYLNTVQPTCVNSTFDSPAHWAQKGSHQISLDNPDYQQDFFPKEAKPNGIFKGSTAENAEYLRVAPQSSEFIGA
How it was run: (§4)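 A549 cells in 6-well plates were lysed in RIPA buffer with protease inhibitors on ice for 30 min and cleared at 4 °C. Protein was quantified by BCA, run on SDS-PAGE and transferred to PVDF. Membranes were blocked with milk, probed with primary antibody (1:1000) overnight at 4 °C, then secondary antibody (1:3000-1:5000) 1 h at RT. Detection by ECL; band densitometry normalised to GAPDH (β-actin also used). Three independent experiments.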

[20] = target: T1, Epidermal growth factor receptor; assay: Inhibition of EGFR signalling in human A549 cells assessed as reduction in ERK phosphorylation after 24 hrs by Western blot analysis; format: cell-based; how it was run: as §4
[21] = test system: A549; assay: Antitumour activity in ip dosed Balb/c mouse xenografted with human A549 cells assessed as increase in mouse survival at 2 to 4 mg/kg, ip administered once every two days for 32 days; format: functional, organism-based
[22] = target: Tubulin (Homo sapiens) (UniProt P68371+Q9H4B7+P0DPH7+P68366+Q13509+Q71U36+P04350+Q3ZCM7+P07437+P68363+Q9BQE3+Q6PEY2+Q13885+Q9BVA1+Q9BUF5); assay: Inhibition of microtubule polymerization in human A549 cells assessed as polymerized tubulin expression at 8 uM after 24 hrs by immuno blot analysis (reference value: 0.85); format: cell-based
How it was run: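 Cells were lysed in hypotonic buffer 5 min at 37 °C and centrifuged 10000 rpm, 10 min, 25 °C. Soluble (supernatant) and polymerised (pellet) tubulin fractions were resolved by SDS-PAGE in equal amounts and immunoblotted for β-tubulin.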

[23] = test system: A549; assay: Cell cycle arrest in human A549 cells assessed as accumulation at S phase at 8 uM after 12 hrs by RNAse A/ PI staining based flow cytometric analysis (reference value: 19.66%); format: functional; how it was run: as §3

## CC(C)=CC[C@@H](OC(=O)/C=C\C(=O)c1ccc(F)cc1)C1=CC(=O)c2c(O)ccc(O)c2C1=O
[1]
  CC50 at 24 h: 89.2 µM
[2]
  IC50: 5.61 µM
[3]
  IC50: 9.43 µM
[4]
  Activity: 2.2%
[5]
  Activity: 35.6%
[6]
  Activity: 10%
[7]
  Activity: 31.7%
[8]
  viability at 8 µM: 12.2%
[9]
  Activity: 39.3%
[10]
  Activity: 55.8%
[11]
  Activity: Tde
[12]
  Activity: Dose-dependent effect
[13]
  Activity: 22.93%
[14]
  Activity: 59.17%
[15]
  Activity: 47.33%
[16]
  Activity: 19.66%
[17]
  Activity: 42.59%
[18]
  Activity: 23.66%
[19]
  inhibition: Dose-dependent effect
[20]
  inhibition: Dose-dependent effect
[21]
  Activity: Active
[22]
  fold change (FC): 0.69
[23]
  Activity: 24.72%
